# Measurements: ChEMBL document CHEMBL4350976, “Sequence modification of heptapeptide selected by phage display as homing device for HT-29 colon cancer cells to improve the anti-tumour activity of drug delivery systems” (Eur J Med Chem, 2019)
# Where a SMILES comes first, the peptide text is derived from it. The star is where a group is joined. X1 = COc1cccc2c1C(=O)c1c(O)c3c(c(O)c1C2=O)C[C@@](O)(/C(C)=N/OCC(=O)*)C[C@@H]3O[C@H]1C[C@H](N)[C@H](O)[C@H](C)O1
# Experiments:
# [1] = Cytostatic activity against human PE/CA-PJ15 cells preincubated for 24 hrs under serum free condition followed by compound washout and further incubation for 48 hrs in presence of serum by MTT assay; format: functional, cell-based
# Method in brief: (§1)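 Cells were grown at 37 °C in 5% CO2 in medium with 10% heat-inactivated FBS (20% for OVCAR-3) plus penicillin/streptomycin. The medium was RPMI-1640 for most lines, DMEM for U-87 MG and MRC-5, and IMDM for PE/CA-PJ lines. Seeding was 3×10^3–10×10^3 cells per well. Cells had 24 h compound exposure, a wash, and 48 h further culture. Read-out was MTT, normalized to untreated cells and fitted by nonlinear regression for IC50.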
# PANC-1 [2] = assay: Potency index, ratio of compound IC50 to Daunomycin IC50 for human PANC1 cells preincubated for 24 hrs under serum free condition followed by compound washout and further incubation for 48 hrs in presence of serum by MTT assay; format: functional
# NCI-H1650 = assay: Potency index, ratio of compound IC50 to Daunomycin IC50 for human NCI-H1650 cells preincubated for 24 hrs under serum free condition followed by compound washout and further incubation for 48 hrs in presence of serum by MTT assay; format: functional
# WiDr [3] = assay: Cytostatic activity against human WiDr cells preincubated for 24 hrs under serum free condition followed by compound washout and further incubation for 48 hrs in presence of serum by MTT assay; format: functional, cell-based; method in brief: as §1
# CT26.WT [4] = assay: Potency index, ratio of compound IC50 to Daunomycin IC50 for mouse CT26.WT cells preincubated for 24 hrs under serum free condition followed by compound washout and further incubation for 48 hrs in presence of serum by MTT assay; format: functional
# PANC-1 [5] = assay: Cytostatic activity against human PANC1 cells preincubated for 24 hrs under serum free condition followed by compound washout and further incubation for 48 hrs in presence of serum by MTT assay; format: functional, cell-based; method in brief: as §1
# PC-3 = assay: Cytostatic activity against human PC3 cells preincubated for 24 hrs under serum free condition followed by compound washout and further incubation for 48 hrs in presence of serum by MTT assay; format: functional, cell-based; method in brief: as §1
# MCF7 [6] = assay: Cytostatic activity against human MCF7 cells preincubated for 24 hrs under serum free condition followed by compound washout and further incubation for 48 hrs in presence of serum by MTT assay; format: functional, cell-based; method in brief: as §1
# MCF7 [7] = assay: Potency index, ratio of compound IC50 to Daunomycin IC50 for human MCF7 cells preincubated for 24 hrs under serum free condition followed by compound washout and further incubation for 48 hrs in presence of serum by MTT assay; format: functional
# U-87 MG = assay: Cytostatic activity against human U87 cells preincubated for 24 hrs under serum free condition followed by compound washout and further incubation for 48 hrs in presence of serum by MTT assay; format: functional, cell-based, U-87MG ATCC; method in brief: as §1
# [8] = Drug uptake in lysosome of human HT-29 cells assessed as increase in fluorescence at 50 uM after 30 mins by LysoTracker deep red staining based confocal microscopic analysis; format: ADME, subcellular; conditions: ht-29, 0.5 h
# Method in brief: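 HT-29 cells were exposed to 50 µM conjugate for 30 min before imaging. Lysosomes were stained with LysoTracker Deep Red and mitochondria with MitoTracker Deep Red. Confocal imaging detected Dau at 550–600 nm.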
# OVCAR-3 = assay: Potency index, ratio of compound IC50 to Daunomycin IC50 for human OVCAR3 cells preincubated for 24 hrs under serum free condition followed by compound washout and further incubation for 48 hrs in presence of serum by MTT assay; format: functional
# CT26.WT [9] = assay: Cytostatic activity against mouse CT26.WT cells preincubated for 24 hrs under serum free condition followed by compound washout and further incubation for 48 hrs in presence of serum by MTT assay; format: functional, cell-based; method in brief: as §1
# A2058 = assay: Cytostatic activity against human A2058 cells preincubated for 24 hrs under serum free condition followed by compound washout and further incubation for 48 hrs in presence of serum by MTT assay; format: functional, cell-based; method in brief: as §1
# [10] = Stability in human plasma assessed as parent compound remaining at 30 uM measured after 1 hr by LC/MS analysis; format: ADME, cell-free
# Method in brief: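 Conjugates were incubated in 90% human plasma from a healthy volunteer. Samples were taken at 0, 5 and 60 min and analysed by HPLC-MS.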
# HCT-116 = assay: Potency index, ratio of compound IC50 to Daunomycin IC50 for human HCT116 cells preincubated for 24 hrs under serum free condition followed by compound washout and further incubation for 48 hrs in presence of serum by MTT assay; format: functional
# HT-29 = assay: Antitumor activity against human HT-29 cells xenografted in SCID mouse assessed as tumor growth inhibition by measuring decrease in tumor weight at 38.3 mg/kg, ip administered thrice in first week and twice in second week (on days 13, 16, 20, 23 and 27) starting from 13 days post inoculation measured at day 30 post inoculation relative to control; format: functional; conditions: HT-29, ip
# Method in brief: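 Orthotopic HT-29 tumours in female SCID mice aged 6–8 weeks (22–27 g), 8 per group. Conjugates were given i.p. in water for injection at 10 mg/kg Dau content on days 13, 16, 20, 23 and 27. The study ended on day 30. Tumours were weighed against solvent controls, and livers were weighed as a toxicity read-out.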
# NCI-H1975 = assay: Cytostatic activity against human NCI-H1975 cells preincubated for 24 hrs under serum free condition followed by compound washout and further incubation for 48 hrs in presence of serum by MTT assay; format: functional, cell-based; method in brief: as §1
# [11] = Drug metabolism in rat liver lysosomes homogenate assessed as increase in Dau = Aoa-Leu-OH metabolite formation at 0.05 ug/ul after 1 hr by LC-MS analysis; format: ADME, subcellular, Lysosome; conditions: tissue homogenate
# Method in brief: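 Conjugates and rat liver lysosomal homogenate were each used at 0.05 µg/µL. Samples were taken at 0, 1, 3, 6 and 24 h. Metabolites were identified by LC-MS on a C18 column with a formic acid/acetonitrile gradient.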
# [12] = Toxicity in SCID mouse xenografted with human HT-29 cells assessed as animal death at 38.3 mg/kg, ip administered thrice in first week and twice in second week (on days 13, 16, 20, 23 and 27) starting from 13 days post inoculation measured upto 30 days post inoculation; format: organism-based; conditions: in vivo
# Method in brief: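 Female SCID mice (6–8 weeks, 22–27 g) with orthotopic HT-29 colon tumours. Conjugates given i.p. in distilled water for injection at 10 mg/kg Dau content (36.6 or 38.3 mg/kg conjugate) on days 13, 16, 20, 23 and 27, 8 mice/group. Study ended day 30; deaths and body weight recorded against a solvent-treated control group.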
# [13] = Drug uptake in human HT-29 cells cytoplasm at 50 uM after 90 mins by fluorescence based confocal microscopic analysis; format: ADME, subcellular; conditions: ht-29, 1.5 h
# Method in brief: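 HT-29 cells were incubated with 50 µM compound in RPMI for 90 min. Imaging was by confocal microscopy, with Dau detected at 550–600 nm emission.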
# B16 = assay: Cytostatic activity against mouse B16 cells preincubated for 24 hrs under serum free condition followed by compound washout and further incubation for 48 hrs in presence of serum by MTT assay; format: functional, cell-based; method in brief: as §1
# [14] = Potency index, ratio of compound IC50 to Daunomycin IC50 for human WM983B cells preincubated for 24 hrs under serum free condition followed by compound washout and further incubation for 48 hrs in presence of serum by MTT assay; format: functional
# MRC5 = assay: Cytostatic activity against human MRC5 cells preincubated for 24 hrs under serum free condition followed by compound washout and further incubation for 48 hrs in presence of serum by MTT assay; format: ADME, cell-based; method in brief: as §1
# WiDr [15] = assay: Potency index, ratio of compound IC50 to Daunomycin IC50 for human WiDr cells preincubated for 24 hrs under serum free condition followed by compound washout and further incubation for 48 hrs in presence of serum by MTT assay; format: functional
compound,measurement,setting,value
COc1cccc2c1C(=O)c1c(O)c3c(c(O)c1C2=O)C[C@@](O)(/C(C)=N/OCC(=O)N[C@@H](CC(C)C)C(=O)N[C@@H](CCCNC(=N)N)C(=O)N[C@@H](CCCNC(=N)N)C(=O)N[C@@H](Cc1ccc(O)cc1)C(=O)N[C@H](C(=O)N[C@@H](Cc1cnc[nH]1)C(=O)N[C@@H](CC(C)C)C(=O)N[C@@H](Cc1ccccc1)C(=O)N[C@@H](Cc1ccc(O)cc1)C(=O)N[C@@H](C)C(=O)N[C@H](C(N)=O)[C@@H](C)O)C(C)C)C[C@@H]3O[C@H]1C[C@H](N)[C@H](O)[C@H](C)O1 (X1-LRRYVHLFYAT-NH2),IC50,[1],7.4 µM
same,Ratio IC50,PANC-1 [2],57.7
same,Ratio IC50,NCI-H1650,60.1
same,IC50,WiDr [3],15.1 µM
same,Ratio IC50,CT26.WT [4],66
same,IC50,PANC-1 [5],26.9 µM
same,IC50,PC-3,5.9 µM
same,IC50,MCF7 [6],11.1 µM
same,Ratio IC50,MCF7 [7],38.8
same,IC50,U-87 MG,6.6 µM
same,Drug uptake,[8],Active
same,Ratio IC50,OVCAR-3,24
same,IC50,CT26.WT [9],8.3 µM
same,IC50,A2058,3.5 µM
same,Stability,[10],Stable
same,Ratio IC50,HCT-116,57
same,inhibition in vivo at 38.3 mg/kg,HT-29,89%
same,IC50,NCI-H1975,3.7 µM
same,Drug metabolism,[11],Metabolite_Detected
same,Activity,[12],Non-Toxic
same,Drug uptake,[13],Active
same,IC50,B16,3 µM
same,Ratio IC50,[14],114.6
same,IC50,MRC5,52.1 µM
same,Ratio IC50,WiDr [15],62.8
